High-throughput results from PubChem.
Sampled rows, rich in hits. Any-hit rate of the full collection: about 9.2%.
Dynein transport – dynein cargo transport inhibition. 3617.4 mouse cells, GR-EGFP nuclear translocation imaging; test concentration mostly 20 µM; stimulated with dexamethasone, 1 µM; hits give low values. z-score, hits read low. hit rate 0.47% among 220,000. AID 1381;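 active = plate z-score of nuclear minus cytoplasmic receptor signal below a set negative limit, without overly bright fluorescence or cell loss, cut at about -3.5 in these data, passing the limit was not always enough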;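 note: z-score of nuclear minus cytoplasmic ring GR-EGFP intensity difference per well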
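medium = tetracycline-free induction medium containing charcoal-stripped FBS | probe or stimulus = dexamethasone, 1.0 µM final | timing = 48 h induction, then 1 h compound, then 30 min agonist, 37 °C | detection = automated 10x imaging of fixed Hoechst-stained cells | read-out basis = nuclear versus cytoplasmic GR-EGFP signal, averaged per well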
bCat KO growth – beta-catenin-lacking colon tumor cell growth suppression. HCT116 beta-catenin knockout viability, CellTiter-Glo, 60 h; hits give low values. viability, % at 10 µM. hit rate 1.5% among 140,000. AID 818;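 active = viability at or under a set limit, the compound median less 4 SD, cut at about 6% in these data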;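 note: 0% = Hyamine 1622 control at 20 µM and 100% = untreated cell control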
PTEN del growth – growth suppressors of cells with PTEN tumor suppressor deletion; viability, % at 10 µM; hit rate 1.2% among 140,000; HCT116 PTEN-null viability, CellTiter-Glo, 60 h; hits give low values; AID 827;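 active = viability at or below a set limit, 4 SD under the median of all tested compounds, cut at about 3.7% in these data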;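 note: PTEN knockout HCT116 line with beta catenin targeted HCT116 as companion control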
Lmaj promast – inhibitors of Leishmania major promastigote growth. inhibition, % at 10 µM. Leishmania major promastigotes, resazurin fluorescence viability. hit rate 9% among 200,000; in the data active = inhibition above about 50%;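 note: promastigotes grown with compound for 44 hours at 28 °C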
Autophagy HCS – alters autophagy in cells | MEF GFP-LC3 puncta imaging; test concentration mostly 10 µM | calls only at 10 µM (by protocol) | hit rate 0.98% among 190,000;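 active = percentage of spot-positive cells more than 3 SD above its plate mean, without a fluorescence outlier flag or 80% toxicity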;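 note: spot-positive cell cutoff set from DMSO-treated cells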
L major 1uM – blocks Leishmania major promastigote growth at 1 uM, repeat screen | inhibition, % at 1 µM | L. major promastigote growth, resazurin fluorescence, 48 h | AID 1258 | hit rate 13% among 1,100 | shares compounds with Lmaj promast;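 active = inhibition above about 50% in both repeat tests, limit read from the data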
* hit, by the source's call; i = inactive; x = no result shown; + = active, no number.

SMILES	Dynein transport	bCat KO growth	PTEN del growth	Lmaj promast	Autophagy HCS	L major 1uM
CC1=C/C(=N\NC(=S)NCc2ccccc2)CC1	0.31	x	x	-2	i	x
Cn1ccnc1SCc1cn2cc(Br)ccc2n1	-1.3	96	104	82*	i	-1
CC(C)OC(=O)c1cccc(C(=O)OCc2ccco2)n1	1.8	65	73	50*	i	9
N#Cc1cc2cc3ccccc3nc2n2c(=O)c3ccccc3nc12	1.7	x	x	23	i	x
Cc1ccc(Oc2ccc(NC(=O)Cn3ccsc3=N)cc2)cc1	6.7	71	56	100*	i	x
O=C1Nc2ccccc2C1(O)C/C(=N/O)c1ccccc1 (stereo not drawn)	0.037	x	x	-2	i	x
Cc1nc2ccccc2cc1C(=O)N/N=C/c1ccco1	1.1	99	107	70*	i	-4
N#CCCN(Cc1cccnc1)C(=S)Nc1ccc(OC(F)F)cc1	0.59	x	x	-6	i	x
OCCN1CCN(CC(O)COc2ccc(Cl)cc2)CC1 (stereo not drawn)	-1.7	92	91	74*	i	x
COc1ccc(C2C3C(=O)N(Cc4ccccc4)C(=O)C3ON2c2ccccc2)c(OC)c1OC (stereo not drawn)	-0.49	72	63	74*	i	-10
CCOC(=O)Cc1nnc2c(Nc3ccc(Cl)cc3)nc3nonc3n12	-1.1	33	26	1	i	x
COc1cc(NC(=O)Cn2nnc(-c3ccncc3)n2)cc(OC)c1	0.17	100	101	90*	i	-10
FC(F)(F)c1ccc2c(c1)C1C=CCC1C(c1ccncc1)N2 (stereo not drawn)	1.4	x	x	88*	i	-7
CC(=O)c1cccc(NC(=O)C2CCN(S(=O)(=O)c3ccccc3)CC2)c1	-0.54	109	100	0	i	x
CC1=C(C(=O)Nc2ccccc2)C(c2ccc3c(c2)OCO3)C2=C(CCCC2=O)N1 (stereo not drawn)	0.99	96	104	0	i	x
CC(C)(C)c1ccc(CN(Cc2ccco2)Cc2nnnn2C2CCCC2)cc1	0.55	66	60	26	i	x
c1ccc(C(c2ccccc2)c2nc(-c3cccnc3)no2)cc1	0.54	86	88	68*	i	-10
CCCCOc1ccccc1NC(=O)CC1SC(=NCC)N(CC)C1=O (stereo not drawn)	-0.39	88	83	2	i	x
Cc1c(CCOC(=O)CC23CC4CC(CC(C4)C2)C3)sc[n+]1Cc1ccccc1	-0.59	52	56	100*	i	x
Cc1sc2nc(CN3CCCC3)nc(Cl)c2c1C	-1.3	16	53	86*	i	x
CN1c2cccc3cccc(c23)N(C)C1(C)C	-0.9	111	100	99*	i	-16
CN(C(=O)c1ccc2nccnc2c1)C1CCCCC1	-1.3	x	x	x	x	x
COc1ccc(-c2[nH]ncc2CNC(C)c2cn(C)nc2C)c(F)c1 (stereo not drawn)	-0.21	x	x	0	i	x
CC(=O)O[C@]1(C(C)=O)CC[C@H]2[C@@H]3C[C@H](C)C4=CC(=O)CC[C@]4(C)[C@H]3CC[C@@]21C	-0.052	72	74	76*	i	-2
Cc1cc(C)c(S(=O)(=O)N2CCCOC2CNC(=O)C(=O)NCc2ccco2)c(C)c1 (stereo not drawn)	-0.52	101	92	7	i	x
SMILES	Dynein transport	bCat KO growth	PTEN del growth	Lmaj promast	Autophagy HCS	L major 1uM
COCCNC(=S)NC12CC3CC(CC(C3)C1)C2	-0.26	75	87	53*	i	0
COc1ccc(OC)c(C(c2nnnn2C2CCCC2)N2CCc3ccccc3C2)c1 (stereo not drawn)	-0.85	67	66	88*	i	4
Cc1ccc2[nH]c(=O)c(CN(Cc3cccs3)Cc3nnnn3CC3CCCO3)cc2c1 (stereo not drawn)	-0.089	83	68	5	i	x
O=C(CN1CCC(n2nnc3cc(C(F)(F)F)ccc32)CC1)NCc1cccs1	-0.12	66	58	79*	i	-3
CCOC(=O)c1c(NC(=S)Nc2ccccc2)sc2c1CC(C)(C)SC2	-0.53	94	95	8	i	x
COc1ccc(NS(=O)(=O)c2cc(NC(=O)c3nc4nc(C)cc(C)n4n3)ccc2C)cc1	-0.35	x	x	72*	+	10
